# Results published in publication PMC2819108 (Bioorganic & medicinal chemistry, 2009).
# Experiments:
# A-10 cells = assay: Loss of microtubules in A-10 cells; assay type: cell-based; conditions: 20 μM compound; Fig. 2
# MCF-7 cells = assay: Cell cycle assay; assay type: cell-based, human; conditions: up to 5 μM; 48 h treatment; Fig. 3
# Procedure, shortened: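 MCF-7 cells at 2×10^5 cells/ml were seeded in DMEM with 5% fetal calf serum and left overnight at 37 °C to attach. Different concentrations of test compound were then added. After 48 h of treatment, cell-cycle distribution was measured by flow cytometry.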
# [1] = system: HUVEC (human umbilical vein endothelial cells); assay: Angiogenesis assay in vitro; assay type: cell-based; conditions: 1 μM; 16 h treatment; Fig. 4
# Procedure, shortened: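 HUVEC (1×10^5 cells) seeded on Matrigel in EBM-2 medium and treated with the test compound over several dose ranges (figure panels: 1 and 10 µM, with untreated control). Tube formation was observed after 16 h of treatment.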
# rat thoracic aorta rings = assay: Aortic ring assay; conditions: 5 μM; day 6; Fig. 5
# Procedure, shortened: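 Thoracic aortas from normal 1–2-month-old rats were excised into ice-cold PBS, cleaned of fibroadipose tissue, and cut into 1–1.5 mm cross-sections. Sections were washed five times in PBS, embedded in Matrigel on coverslips, and held 15 min at 37 °C, 5% CO2. EBM2 containing test compound (1–100 µM) was then added. Sprouting was examined on day 6 against an untreated control.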
# [2] = system: 54 human cancer cell lines; assay: NCI human cancer cell proliferation assay; assay type: cell-based; conditions: 48 h, read-out: GI50 in 16 of the 54 cell lines
# Procedure, shortened: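 The NCI human tumour cell line panel was exposed to test compound at five concentrations in 10-fold serial dilution for 48 h. Growth inhibition was read as total cell protein by sulforhodamine B assay. GI50 was calculated from log dose-response curves.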
# [3] = system: MCF-7 human breast carcinoma cells; assay: MCF-7 cell proliferation assay; assay type: cell-based; conditions: relative to CA-4
Structure (SMILES),effect on interphase microtubule network of A-10 cells (A-10 cells),effect on MCF-7 cell cycle (G2/M phase arrest) (MCF-7 cells),HUVEC tube formation [1],functional angiogenesis in aortic ring assay (sprout formation) (rat thoracic aorta rings),GI50 [2] [nM],fold less active than CA-4 as inhibitor of MCF-7 cell growth [3]
"COc1ccc(/C=C/C(=O)c2cc(OC)c(OC)c(OC)c2)cc1B(O)O [compound 4, 2-Methoxy-5-[(1E)-3-oxo-3-(3,4,5-trimethoxyphenyl)prop-1-en-1-yl]boronic acid]",extensive thinning of the network of microtubules,did not cause significant G2/M phase arrest,significantly inhibited the tube formation,dramatically inhibited functional angiogenesis,10 to 200,–
"COc1ccc(/C=C/C(=O)c2cc(OC)c(OC)c(OC)c2)cc1O [compound 6, (2E)-3-(3-Hydroxy-4-methoxyphenyl)-1-(3,4,5-trimethoxyphenyl) prop-2-en-1-one]",complete disappearance of the microtubule network,–,–,–,–,3–4 fold
